Series [1] addresses T1, Nuclear receptor subfamily 1 group I member 3 (Homo sapiens, UniProt Q14994).
T1 sequence (Q14994 whole entry): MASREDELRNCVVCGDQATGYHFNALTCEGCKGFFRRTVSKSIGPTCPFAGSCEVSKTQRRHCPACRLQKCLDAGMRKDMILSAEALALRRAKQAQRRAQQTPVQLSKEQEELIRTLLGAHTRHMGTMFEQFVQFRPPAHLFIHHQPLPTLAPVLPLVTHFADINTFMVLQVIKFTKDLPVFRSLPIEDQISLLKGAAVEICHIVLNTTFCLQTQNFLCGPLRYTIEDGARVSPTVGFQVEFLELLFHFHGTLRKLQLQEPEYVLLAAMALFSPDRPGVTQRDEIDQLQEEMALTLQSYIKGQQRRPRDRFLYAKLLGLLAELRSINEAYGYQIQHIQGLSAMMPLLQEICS
As to the kind of experiment: Ratio of Emax to EC50 for human constitutive androstane receptor expressed in HepG2 cells co-expressing CYP2B6.

Series [2] deals with T1, Nuclear receptor subfamily 1 group I member 3. As to the kind of experiment: Agonist activity at human constitutive androstane receptor expressed in HepG2 cells co-expressing CYP2B6 incubated for 23 hrs by One-Glo luciferase reporter gene assay. The format is cell-based. Summed up:
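HepG2-CYP2B6-hCAR stable reporter cells, 2,500/well, attached 5 h at 37 °C/5% CO₂. Compounds in DMSO, 16 final concentrations from 6.41 pM to 92 μM (1:3 steps), with PK11195 at 0.75 μM final; final DMSO 0.46%. After 23 h, viability read by CellTiter-Fluor (ex 405/em 540 nm), then ONE-Glo luminescence (30 min, RT) in RLU.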
(In general: A reporter such as luciferase makes a cellular process visible.)

Series [3] shares this target. As to the kind of experiment: Induction of constitutive - androstane receptor in human primary hepatocytes assessed as upregulation of CYP2B6 protein expression measured after 72 hrs by Western blot analysis. The format is cell-based. In short, it runs like this:
(§1)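 Hepatocytes from donors #131 and #133, dosed 36 h after seeding at 0.1, 0.5 and 1 μM (0.1% DMSO vehicle) for 72 h. Homogenate proteins run on 4–12% SDS-PAGE and immunoblotted: anti-CYP2B6 1:200, anti-CYP3A4 1:5000, β-actin 1:50,000 loading control. HRP secondaries, ECL detection.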
(Immunoblotting shows a protein as a band on a membrane.)

Series [4] shares this target. As to the kind of experiment: Induction of constitutive androstane receptor in human primary hepatocytes assessed as upregulation of CYP3A4 mRNA expression measured after 24 hrs by RT-PCR analysis. The class given is cell-based. Summed up: (§2)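 Primary human hepatocytes (donors HL-#131 and #133), viability >90%, 0.75×10⁶ cells/well, Matrigel overlay 0.25 mg/mL. Dosed 36 h post-seeding at 0.1, 0.5 and 1 μM (vehicle 0.1% DMSO; rifampin 10 μM reference) for 24 h. RT-PCR fold over control = 2^ΔΔCt versus GAPDH; mean ± SD, three independent experiments.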

The target is the same in series [5]. As to the kind of experiment: Agonist activity at human constitutive androstane receptor expressed in HepG2 cells co-expressing CYP2B6 at 1 uM incubated for 23 hrs by One-Glo luciferase reporter gene assay. The class given is cell-based. The settings on record: hepg2, 23 h.
Series [6] is described as follows: Lipophilicity, logP of compound. The class given is physicochemical. The settings on record: octanol/water.
The target in series [7] is T1, Nuclear receptor subfamily 1 group I member 3. As to the kind of experiment: Induction of constitutive androstane receptor in human primary hepatocytes assessed as upregulation of CYP3A4 protein expression measured after 72 hrs by Western blot analysis. The format is cell-based. In short, it runs like this: as §1
Series [8] deals with T2, Nuclear receptor subfamily 1 group I member 2 (Homo sapiens, UniProt O75469).
T2 sequence (O75469 whole entry): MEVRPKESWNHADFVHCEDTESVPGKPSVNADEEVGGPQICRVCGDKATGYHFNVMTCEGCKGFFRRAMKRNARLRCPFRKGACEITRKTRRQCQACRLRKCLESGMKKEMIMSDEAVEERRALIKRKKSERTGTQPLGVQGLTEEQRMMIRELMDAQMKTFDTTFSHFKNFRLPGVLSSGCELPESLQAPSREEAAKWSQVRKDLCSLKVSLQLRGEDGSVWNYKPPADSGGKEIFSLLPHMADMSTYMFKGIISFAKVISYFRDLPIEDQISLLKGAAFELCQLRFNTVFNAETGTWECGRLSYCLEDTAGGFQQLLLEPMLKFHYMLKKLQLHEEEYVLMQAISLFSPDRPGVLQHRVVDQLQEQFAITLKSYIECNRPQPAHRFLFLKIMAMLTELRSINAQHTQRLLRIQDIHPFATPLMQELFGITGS
As to the kind of experiment: Agonist activity at human PXR expressed in HepG2 cells co-expressing CYP2B6 at 1 uM incubated for 23 hrs by One-Glo luciferase reporter gene assay. The class given is cell-based. The settings on record: hepg2, 23 h.

Series [9] deals with T1, Nuclear receptor subfamily 1 group I member 3. As to the kind of experiment: Induction of adenoviral enhanced yellow fluorescent protein tagged constitutive androstane receptor translocation from cytoplasm to nucleus in human primary hepatocytes at 1 uM measured after 8 hrs by DAPI staining based fluorescent microscopic analysis. The format is cell-based. Summed up:
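Hepatocytes (60,000/well, collagen plates) infected overnight with Ad/EYFP-hCAR (3 μL/mL), then treated 8 h at 1 μM; controls 0.1% DMSO, phenobarbital 1 mM. Cells PFA-fixed and DAPI-stained; five images per well. Translocation % = cells with ≥50% nuclear overlap with EYFP-hCAR ÷ EYFP-positive cells; mean ± SD of five images.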

Series [10] has the same target. As to the kind of experiment: Induction of constitutive - androstane receptor in human primary hepatocytes assessed as upregulation of CYP2B6 mRNA expression measured after 24 hrs by RT-PCR analysis. The class given is cell-based. In short, it runs like this:
as §2

The target is the same in series [11]. As to the kind of experiment: Induction of constitutive - androstane receptor in human primary hepatocytes assessed as upregulation of CYP2B6 mRNA expression at 0.5 to 5 uM after 24 hrs by RT-PCR analysis. The format is cell-based.
Series [12] has the same target. As to the kind of experiment: Induction of constitutive - androstane receptor in human primary hepatocytes assessed as upregulation of CYP3A4 mRNA expression at 0.5 to 5 uM after 24 hrs by RT-PCR analysis. The class given is cell-based.

pEC50: −log10 of the molar value.

The pEC50 is −log10 of the EC50, conventionally taken in molar units. Read a high pEC50 as a low EC50. In general, logP refers to a log measure of how a compound divides between an organic and an aqueous phase. Read a high logP as higher lipophilicity.

On to `Clc1ccc(-c2nc3sccn3c2CNCCc2cccc(Cl)c2)cc1`, for which the Ratio in series [1] stood at 1.1 µM⁻¹. The pEC50 in series [2] is 5.55.
Taken in the same sequence, the figures for `CC(C)(C)c1ccc(-c2nc3sccn3c2CNCCc2ccc(Cl)c(Cl)c2)cc1` were 0.74 µM⁻¹ and 5.00.
Regarding `O=C(NCCc1ccc(Cl)c(Cl)c1)c1c(-c2ccc(Cl)cc2)nc2sccn12`, the Ratio in [1] was determined as 2.4 µM⁻¹. The same compound had a pEC50 in series [2] of 5.96.
Taken in the same sequence, the figures for `Clc1ccc(CCNCc2c(-c3ccc(Br)cc3)nc3sccn23)cc1Cl` were 4.6 µM⁻¹ and 6.25.
As to `Clc1ccc(-c2nc3sccn3c2/C=N/OCc2ccc(Cl)c(Cl)c2)cc1`, the Activity result in [3] is recorded as “Dose-dependent effect”; in [4] it was “Active”; in [5], “Active”; in series [7], “Active”; in [8] it was “Active”; in series [9], “Active”. The Activity result in series [10] is “Dose-dependent effect”. The same compound returned a logP in series [6] of 7.26.
`Oc1ccc(CCNCc2c(-c3ccc(Cl)cc3)nc3sccn23)cc1`: the Ratio in series [1] came out at 0.36 µM⁻¹. Besides, the pEC50 in [2] was 5.00.
Turning to `Cc1cn2c(CNCCc3ccc(Cl)c(Cl)c3)c(-c3ccc(Cl)cc3)nc2s1`, the Ratio in [1] is 1.4 µM⁻¹. In series [2], the pEC50 was 5.66.
For `Clc1ccc(-c2nc3occn3c2CNCCc2ccc(Cl)c(Cl)c2)cc1`, in that order: 2.3 µM⁻¹ and 5.89.
Consider `Clc1ccc(CCNCc2c(-c3ccc(Cl)cc3)nc3sccn23)cc1`, for which the Ratio in series [1] amounted to 4.3 µM⁻¹. For the same compound, the outcome in series [5] and in series [8] was Active. Moreover, in series [2], the pEC50 is 6.19.
As to `CCc1nc2sccn2c1CNCCc1ccc(Cl)c(Cl)c1`, the Ratio in series [1] amounted to 0.37. In series [2], this compound gave a pEC50 of 5.06.
Take `Clc1ccc(-c2nc3sccn3c2CNCCc2ccc(Cl)c(Cl)c2)cc1`: the Ratio in series [1] stood at 7 µM⁻¹. Besides, the result in [5] and in series [8] was Active. Moreover, the pEC50 in series [2] is 6.40.
With `Fc1ccc(-c2nc3sccn3c2CNCCc2ccc(Cl)c(Cl)c2)cc1`, in series [1], the Ratio stood at 18 µM⁻¹. For the same compound, in [5], the outcome was Active. In series [2], the pEC50 was 6.82.
Regarding `Clc1ccc(-c2nc3sccn3c2CNCCc2ccccc2)cc1`, in series [1], the Ratio turned out to be 3.9 µM⁻¹. For the same compound, the result in series [5] and in series [8] was Active. Besides, the pEC50 in [2] was 6.13.
As for `Fc1ccc(CCNCc2c(-c3ccc(Cl)cc3)nc3sccn23)cc1`, in series [1], the Ratio was 1.4 µM⁻¹. In [2], the pEC50 was 5.68.
Turning to `Clc1ccc(-c2nc3sccn3c2CNCCc2c[nH]c3ccccc23)cc1`, the Ratio in series [1] came out at 1.4 µM⁻¹. The compound also gave a pEC50 in series [2] of 5.57.
As to `COc1ccc(-c2nc3sccn3c2CNCCc2ccc(Cl)c(Cl)c2)cc1`, in [1], the Ratio came out at 4.3 µM⁻¹. In addition, the pEC50 in [2] is 6.17.
With `Clc1ccc(CCNCc2c(-c3ccccc3)nc3sccn23)cc1Cl`, in series [1], the Ratio worked out at 12 µM⁻¹. For the same compound, the outcome in series [5] was Active. Also, the pEC50 in series [2] is 6.62.
Consider `c1ccc2c(c1)CC(NCc1c(-c3ccc4ccccc4c3)nc3sccn13)C2`, for which the Ratio in series [1] was 2.4 µM⁻¹. The outcome in series [5] and in [8] was Active. This compound had a pEC50 in [2] of 5.80.
In the case of `Clc1cccc(-c2nc3sccn3c2CNCCc2ccc(Cl)c(Cl)c2)c1`, the Ratio in series [1] amounted to 3.4 µM⁻¹. Also, in [2], the pEC50 is 6.03.
For `N#Cc1ccc(-c2nc3sccn3c2CNCCc2ccc(Cl)c(Cl)c2)cc1`, in that order: 1.9 µM⁻¹ and 5.82.
Taken in the same sequence, the figures for `Clc1ccc(-c2nc3sccn3c2CNCc2ccccc2)cc1` were 0.42 µM⁻¹ and 5.04.
With `Clc1ccc(-c2nc3ncccn3c2CNCCc2ccc(Cl)c(Cl)c2)cc1`, the Ratio in series [1] is 3 µM⁻¹. Also, the negative-log EC50 (pEC50) in series [2] is 6.04.
Taken in the same sequence, the figures for `Clc1ccc(-c2nc3sccn3c2CNCCc2ccc(Br)cc2)cc1` were 1.1 µM⁻¹ and 5.49.
`Clc1ccc(CCNCc2c(-c3ccc4ccccc4c3)nc3sccn23)cc1Cl`: the Ratio in series [1] turned out to be 2.4 µM⁻¹. Further, the result in series [5] and in series [8] was Active. This compound showed a pEC50 in [2] of 5.82.
Consider `Clc1ccc(-c2nc3sccn3c2CNC2Cc3ccccc3C2)cc1`, for which the Ratio in series [1] stood at 7.4 µM⁻¹. Further, the outcome in [5] and in [8] was Active. In series [2], this compound gave a pEC50 of 6.34.
Regarding `FC(F)(F)c1ccc(-c2nc3sccn3c2CNCCc2ccc(Cl)c(Cl)c2)cc1`, the Ratio in [1] was determined as 1.7 µM⁻¹. Also, the pEC50 in series [2] is 5.68.
With `Clc1ccc(-c2nc3sccn3c2/C=N/CCc2ccc(Cl)c(Cl)c2)cc1`, the Activity entry in [11] and in [12] was “Not Active” throughout. The Ratio in series [1] came to 0.13 µM⁻¹. The compound also gave a pEC50 in series [2] of 4.27.
Regarding `CN(CCc1ccc(Cl)c(Cl)c1)Cc1c(-c2ccc(Cl)cc2)nc2sccn12`, in [1], the Ratio was 2.1 µM⁻¹. In [2], this compound gave a pEC50 of 5.96.
Take `Cc1ccc(-c2nc3sccn3c2CNCCc2ccc(Cl)c(Cl)c2)cc1`: the Ratio in series [1] was 6.1 µM⁻¹. The compound further showed a pEC50 in series [2] of 6.36.
Consider `c1ccc(CCNCc2c(-c3ccc4ccccc4c3)nc3sccn23)cc1`, for which, in [1], the Ratio was 1.9 µM⁻¹. Moreover, the result in series [5] was Active. Moreover, the pEC50 in series [2] is 5.72.
As for `Clc1ccc(-c2nc3sccn3c2CNc2ccc3ccccc3c2)cc1`, the Ratio in [1] worked out at 0.22 µM⁻¹. In addition, in [2], the pEC50 was 4.20.
For the compound `Clc1ccc(-c2nc3sccn3c2COCCc2ccc(Cl)c(Cl)c2)cc1`, the Ratio in [1] was 13 µM⁻¹. The outcome in series [5] and in [8] was Active. In [2], this compound showed a negative logarithm of the EC50 (pEC50) of 6.72.

Values taken from ChEMBL document CHEMBL4351005, “Human constitutive androstane receptor agonist DL5016: A novel sensitizer for cyclophosphamide-based chemotherapies” (Eur J Med Chem, 2019).
